Source: ChEMBL document CHEMBL5724801, “EUbOPEN Chemogenomics Library - Multiplex” (2024)
“And” between values parts separate entries of the source, which are not always exact repeats. Identical values can stand only once.

Test system: HEK-293T
Assay: Multiplex assay against HEK293T
Assay type: toxicity, cell-based
Conditions: human
Outline: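 Live cells were stained at seeding with Hoechst33342, BioTracker Green Microtubule Cytoskeleton Dye, MitoTracker Red and Annexin V Alexa Fluor 680. Following compound addition, they were imaged on a CQ1 microscope at 37°C and 5% CO2 and gated by CellPathfinder machine learning into Hoechst high-intensity objects or normal cells, with normal cells split into healthy, pyknosed or fragmented nuclei and pyknosed cells into mitotic or apoptotic. Tubulin, mitochondrial-mass and membrane-permeability phenotypes are per cents of healthy-nucleus cells.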

[1] = 12 h, 1 µM, compound concentration 1 uM
[2] = 12 h, 10 µM, compound concentration 10 uM
[3] = 24 h, 1 µM, compound concentration 1 uM
[4] = 24 h, 10 µM, compound concentration 10 uM
[5] = 48 h, 1 µM, compound concentration 1 uM
[6] = 48 h, 10 µM, compound concentration 10 uM

O=C(Nc1ccccc1Cl)c1cnc2ccc(C3CCNCC3)cn12.O=C(O)C(=O)O was tested, and the “Population Apoptotic (%)” value [1] was 13.38% and 9.73%, the “Population Fragmented Nuclei (%)” value [1] was 1.98% and 9.79% and the “Population Hoechst High Intensity Objects (%)” value [1] was 0.39% and 0%. The “Population Membrane Permeable-Phenotype (%)” value [1] was 1.89% and 0%, the “Population Mitotic Cells (%)” value [1] was 86.62% and 90.27% and the “Population Normal (%)” value [1] was 99.61% and 100%. For the same compound, the “Population Pyknosed Nuclei (%)” value [1] was 56.13% and 79.02%, the “Population Tubulin-Different-Phenotype (%)” value [1] was 20.75% and 18.75% and the “Total Cell Count” value [1] was 254 and 143. The “Population Apoptotic (%)” value [2] was 16.08% and 15.91%, the “Population Fragmented Nuclei (%)” value [2] was 4.31% and 3.38% and the “Population Hoechst High Intensity Objects (%)” value [2] was 0.48% and 0%. For the same compound, the “Population Membrane Permeable-Phenotype (%)” value [2] was 1.75% and 0%, the “Population Mitochondria Different-Phenotype (%)” value [2] was 66.67% and 72.73% and the “Population Mitotic Cells (%)” value [2] was 83.92% and 84.09%. The “Population Normal (%)” value [2] was 99.52% and 100%, the “Population Pyknosed Nuclei (%)” value [2] was 68.42% and 89.19% and the “Population Tubulin-Different-Phenotype (%)” value [2] was 52.63% and 54.55%. The “Total Cell Count” value [2] was 210 and 148, the “Population Apoptotic (%)” value [3] was 19.23% and 23.68% and the “Population Fragmented Nuclei (%)” value [3] was 1.95% and 4.9%. For the same compound, the “Population Hoechst High Intensity Objects (%)” value [3] was 0.97% and 0%, the “Population Membrane Permeable-Phenotype (%)” value [3] was 0.74% and 4.55% and the “Population Mitochondria Different-Phenotype (%)” value [3] was 37.5% and 22.73%. For the same compound, the “Population Mitotic Cells (%)” value [3] was 80.77% and 76.32%, the “Population Normal (%)” value [3] was 99.03% and 100% and the “Population Pyknosed Nuclei (%)” value [3] was 31.71% and 79.72%. For the same compound, the “Population Tubulin-Different-Phenotype (%)” value [3] was 31.25% and 22.73%, the “Total Cell Count” value [3] was 414 and 143 and the “Population Apoptotic (%)” value [4] was 34.45% and 29.91%. For the same compound, the “Population Fragmented Nuclei (%)” value [4] was 4.76% and 4%, the “Population Healthy Nuclei (%)” value [4] was 43.72% and 18% and the “Population Hoechst High Intensity Objects (%)” value [4] was 0%. For the same compound, the “Population Membrane Permeable-Phenotype (%)” value [4] was 0.99% and 3.7%, the “Population Mitochondria Different-Phenotype (%)” value [4] was 74.26% and 51.85% and the “Population Mitotic Cells (%)” value [4] was 65.55% and 70.09%. The “Population Normal (%)” value [4] was 100%, the “Population Pyknosed Nuclei (%)” value [4] was 51.52% and 78% and the “Population Tubulin-Different-Phenotype (%)” value [4] was 81.19% and 40.74%. For the same compound, the “Total Cell Count” value [4] was 231 and 150, the “Population Apoptotic (%)” value [5] was 9.3% and 24.49% and the “Population Fragmented Nuclei (%)” value [5] was 3.3% and 6.21%. The “Population Healthy Nuclei (%)” value [5] was 83.82% and 32.92%, the “Population Hoechst High Intensity Objects (%)” value [5] was 0.1% and 0% and the “Population Membrane Permeable-Phenotype (%)” value [5] was 2.62% and 1.89%. The “Population Mitochondria Different-Phenotype (%)” value [5] was 28.13% and 43.4%, the “Population Mitotic Cells (%)” value [5] was 90.7% and 75.51% and the “Population Normal (%)” value [5] was 99.9% and 100%. The “Population Apoptotic (%)” value [6] was 20% and 23.23%, the “Population Fragmented Nuclei (%)” value [6] was 3.53% and 4.03% and the “Population Healthy Nuclei (%)” value [6] was 73.65% and 29.53%. For the same compound, the “Population Hoechst High Intensity Objects (%)” value [6] was 0.21% and 0%, the “Population Membrane Permeable-Phenotype (%)” value [6] was 1.97% and 0% and the “Population Mitochondria Different-Phenotype (%)” value [6] was 64.51% and 56.82%. For the same compound, the “Population Mitotic Cells (%)” value [6] was 80% and 76.77%, the “Population Normal (%)” value [6] was 99.79% and 100% and the “Population Pyknosed Nuclei (%)” value [6] was 22.82% and 66.44%. For the same compound, the “Population Tubulin-Different-Phenotype (%)” value [6] was 33.24% and 81.82%.
In the case of CSCC[C@H](NC=O)C(=O)N[C@@H](CC(C)C)C(=O)N[C@@H](Cc1ccccc1)C(=O)O, the “Population Apoptotic (%)” value [1] was 28%, the “Population Mitochondria Different-Phenotype (%)” value [1] was 47% and 57% and the “Population Mitotic Cells (%)” value [1] was 71%. For the same compound, the “Population Tubulin-Different-Phenotype (%)” value [1] was 23% and 16%, the “Total Cell Count” value [1] was 466 and 437 and the “Population Apoptotic (%)” value [2] was 54%. The “Population Mitochondria Different-Phenotype (%)” value [2] was 52% and 64%, the “Population Mitotic Cells (%)” value [2] was 45% and the “Population Tubulin-Different-Phenotype (%)” value [2] was 37% and 31%. The “Total Cell Count” value [2] was 366 and 375, the “Population Apoptotic (%)” value [3] was 21% and the “Population Mitochondria Different-Phenotype (%)” value [3] was 21% and 37%. The “Population Mitotic Cells (%)” value [3] was 78%, the “Population Tubulin-Different-Phenotype (%)” value [3] was 14% and 12% and the “Total Cell Count” value [3] was 679 and 550. For the same compound, the “Population Apoptotic (%)” value [4] was 25% and 36%, the “Population Mitochondria Different-Phenotype (%)” value [4] was 38% and 53% and the “Population Mitotic Cells (%)” value [4] was 75% and 64%. For the same compound, the “Population Tubulin-Different-Phenotype (%)” value [4] was 25% and 22%, the “Total Cell Count” value [4] was 479 and 490 and the “Population Apoptotic (%)” value [5] was 29% and 20%. For the same compound, the “Population Mitochondria Different-Phenotype (%)” value [5] was 12% and 17%, the “Population Mitotic Cells (%)” value [5] was 79% and the “Population Tubulin-Different-Phenotype (%)” value [5] was 12%. The “Total Cell Count” value [5] was 1154 and 838, the “Population Apoptotic (%)” value [6] was 28% and 36% and the “Population Mitochondria Different-Phenotype (%)” value [6] was 24% and 28%. For the same compound, the “Population Mitotic Cells (%)” value [6] was 71% and 63%, the “Population Tubulin-Different-Phenotype (%)” value [6] was 12% and 14% and the “Total Cell Count” value [6] was 704 and 674.
O=C1N=C(NCc2cccs2)S/C1=C\c1ccc2ncccc2c1 was tested, and the “Population Apoptotic (%)” value [1] was 11.2% and 8.04%, the “Population Fragmented Nuclei (%)” value [1] was 4.18% and 2.19% and the “Population Hoechst High Intensity Objects (%)” value [1] was 0%. For the same compound, the “Population Membrane Permeable-Phenotype (%)” value [1] was 0%, the “Population Mitochondria Different-Phenotype (%)” value [1] was 30.06% and 18.18% and the “Population Mitotic Cells (%)” value [1] was 88.8% and 91.96%. The “Population Normal (%)” value [1] was 100%, the “Population Pyknosed Nuclei (%)” value [1] was 40.19% and 81.75% and the “Total Cell Count” value [1] was 311 and 137. For the same compound, the “Population Apoptotic (%)” value [2] was 10.71% and 8.85%, the “Population Fragmented Nuclei (%)” value [2] was 2.55% and 5.49% and the “Population Healthy Nuclei (%)” value [2] was 68.88% and 25.61%. For the same compound, the “Population Hoechst High Intensity Objects (%)” value [2] was 0%, the “Population Membrane Permeable-Phenotype (%)” value [2] was 1.48% and 0% and the “Population Mitochondria Different-Phenotype (%)” value [2] was 19.26% and 9.52%. The “Population Mitotic Cells (%)” value [2] was 89.29% and 91.15%, the “Population Normal (%)” value [2] was 100% and the “Population Pyknosed Nuclei (%)” value [2] was 28.57% and 68.9%. For the same compound, the “Population Tubulin-Different-Phenotype (%)” value [2] was 25.93% and 59.52%, the “Total Cell Count” value [2] was 392 and 164 and the “Population Apoptotic (%)” value [3] was 19.59% and 9.09%. The “Population Fragmented Nuclei (%)” value [3] was 2.82% and 3.6%, the “Population Healthy Nuclei (%)” value [3] was 74.35% and 33.09% and the “Population Hoechst High Intensity Objects (%)” value [3] was 0%. The “Population Membrane Permeable-Phenotype (%)” value [3] was 0.63% and 2.17%, the “Population Mitochondria Different-Phenotype (%)” value [3] was 8.54% and 19.57% and the “Population Mitotic Cells (%)” value [3] was 80.41% and 90.91%. The “Population Normal (%)” value [3] was 100%, the “Population Pyknosed Nuclei (%)” value [3] was 22.82% and 63.31% and the “Population Tubulin-Different-Phenotype (%)” value [3] was 10.76% and 13.04%. The “Population Apoptotic (%)” value [4] was 34.38% and 21.57%, the “Population Fragmented Nuclei (%)” value [4] was 2.01% and 4.43% and the “Population Healthy Nuclei (%)” value [4] was 73.87% and 31.01%. For the same compound, the “Population Hoechst High Intensity Objects (%)” value [4] was 0%, the “Population Membrane Permeable-Phenotype (%)” value [4] was 0% and 4.08% and the “Population Mitochondria Different-Phenotype (%)” value [4] was 26.19% and 16.33%. For the same compound, the “Population Mitotic Cells (%)” value [4] was 65.62% and 78.43%, the “Population Normal (%)” value [4] was 100% and the “Population Pyknosed Nuclei (%)” value [4] was 24.12% and 64.56%. The “Population Tubulin-Different-Phenotype (%)” value [4] was 55.78% and 20.41%, the “Total Cell Count” value [4] was 398 and 158 and the “Population Apoptotic (%)” value [5] was 12.66% and 16.95%. The “Population Fragmented Nuclei (%)” value [5] was 2.96% and 1.01%, the “Population Healthy Nuclei (%)” value [5] was 86.89% and 69.35% and the “Population Hoechst High Intensity Objects (%)” value [5] was 0% and 0.5%. The “Population Membrane Permeable-Phenotype (%)” value [5] was 4.14% and 2.17%, the “Population Mitochondria Different-Phenotype (%)” value [5] was 20.41% and 24.64% and the “Population Mitotic Cells (%)” value [5] was 87.34% and 83.05%. The “Population Normal (%)” value [5] was 100% and 99.5%, the “Population Pyknosed Nuclei (%)” value [5] was 10.15% and 29.65% and the “Population Apoptotic (%)” value [6] was 37.04% and 39.66%. For the same compound, the “Population Fragmented Nuclei (%)” value [6] was 1.79% and 5.23%, the “Population Healthy Nuclei (%)” value [6] was 91.3% and 56.86% and the “Population Hoechst High Intensity Objects (%)” value [6] was 0%. The “Population Membrane Permeable-Phenotype (%)” value [6] was 0.84% and 2.3%, the “Population Mitochondria Different-Phenotype (%)” value [6] was 87.68% and 60.92% and the “Population Mitotic Cells (%)” value [6] was 62.96% and 60.34%. For the same compound, the “Population Normal (%)” value [6] was 100% and the “Total Cell Count” value [6] was 391 and 153.
